Screening results deposited in PubChem BioAssay by several laboratories.
The sample as a whole holds a higher share of hits than the screen did.
XBP1 UPR activ: activators of adaptive arm of unfolded protein response (XBP1); CHO-XBP1 luciferase reporter, IRE1-XBP1 UPR activation, luminescence; percent of tunicamycin response, DMSO as zero; activation, % at 20 µM; actives 0.33% (n = 330,000);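 active = versus positive control, 20 µM dose yields 30% or more activation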
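Signal: luciferase luminescence; Assay system: CHO-XBP1 luciferase reporter cells; Amount: one thousand reporter cells per well; Dosing: 20 µM single concentration, DMSO 1%; Benchmarks: high control tunicamycin 10 µg/mL final, low control DMSO vehicle only; Schedule: 6 h compound exposure at 37 °C, 5% CO2; Evaluation: percent activation relative to tunicamycin reference.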
CHOP UPR activ: apoptotic UPR (CHOP) activation; CHO-CHOP luciferase reporter, luminescence; percent of tunicamycin response over DMSO baseline; activation, % at 10 µM; actives 0.34% (n = 330,000); AID 449763;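 active = at 10 µM dose, activation of 40% or more, normalized to positive control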
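System: CHO CHOP reporter cells. Amount: 500 cells per well. Buffer or medium: F12 medium, 10% FBS. Compound dosing: one dose, 10 µM in 0.5% DMSO. Incubation: 6 h compound exposure at 37 °C after overnight seeding. Technique: Steady-Glo luciferase luminescence. Benchmarks: tunicamycin and DMSO controls.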
B2AR ag: activates human beta-2 adrenergic receptor causing internalization | actives 0.43% (n = 340,000) | P07550 | Am2.2-beta2AR cells, FAP receptor internalization, flow cytometry | AID 504454 | response, % (no concentration beside the values);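 active = response above a set limit, near 3 SD of response in nonfluorescent compounds, cut at about 42% in these data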
p-CIP stab down: p/CIP protein destabilization; actives 0.01% (n = 290,000); F442A p/CIP-EGFP cells, EGFP fluorescence, 16 h; Q05BA5; decrease of EGFP signal, % at 10 µM;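 active = EGFP signal decrease of at least 30% at 10 µM or well 3 SD below plate mean, unless failing retest; inactive = the rest, including hits failing retest or dose response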
Target sequence (Q05BA5 1-1403): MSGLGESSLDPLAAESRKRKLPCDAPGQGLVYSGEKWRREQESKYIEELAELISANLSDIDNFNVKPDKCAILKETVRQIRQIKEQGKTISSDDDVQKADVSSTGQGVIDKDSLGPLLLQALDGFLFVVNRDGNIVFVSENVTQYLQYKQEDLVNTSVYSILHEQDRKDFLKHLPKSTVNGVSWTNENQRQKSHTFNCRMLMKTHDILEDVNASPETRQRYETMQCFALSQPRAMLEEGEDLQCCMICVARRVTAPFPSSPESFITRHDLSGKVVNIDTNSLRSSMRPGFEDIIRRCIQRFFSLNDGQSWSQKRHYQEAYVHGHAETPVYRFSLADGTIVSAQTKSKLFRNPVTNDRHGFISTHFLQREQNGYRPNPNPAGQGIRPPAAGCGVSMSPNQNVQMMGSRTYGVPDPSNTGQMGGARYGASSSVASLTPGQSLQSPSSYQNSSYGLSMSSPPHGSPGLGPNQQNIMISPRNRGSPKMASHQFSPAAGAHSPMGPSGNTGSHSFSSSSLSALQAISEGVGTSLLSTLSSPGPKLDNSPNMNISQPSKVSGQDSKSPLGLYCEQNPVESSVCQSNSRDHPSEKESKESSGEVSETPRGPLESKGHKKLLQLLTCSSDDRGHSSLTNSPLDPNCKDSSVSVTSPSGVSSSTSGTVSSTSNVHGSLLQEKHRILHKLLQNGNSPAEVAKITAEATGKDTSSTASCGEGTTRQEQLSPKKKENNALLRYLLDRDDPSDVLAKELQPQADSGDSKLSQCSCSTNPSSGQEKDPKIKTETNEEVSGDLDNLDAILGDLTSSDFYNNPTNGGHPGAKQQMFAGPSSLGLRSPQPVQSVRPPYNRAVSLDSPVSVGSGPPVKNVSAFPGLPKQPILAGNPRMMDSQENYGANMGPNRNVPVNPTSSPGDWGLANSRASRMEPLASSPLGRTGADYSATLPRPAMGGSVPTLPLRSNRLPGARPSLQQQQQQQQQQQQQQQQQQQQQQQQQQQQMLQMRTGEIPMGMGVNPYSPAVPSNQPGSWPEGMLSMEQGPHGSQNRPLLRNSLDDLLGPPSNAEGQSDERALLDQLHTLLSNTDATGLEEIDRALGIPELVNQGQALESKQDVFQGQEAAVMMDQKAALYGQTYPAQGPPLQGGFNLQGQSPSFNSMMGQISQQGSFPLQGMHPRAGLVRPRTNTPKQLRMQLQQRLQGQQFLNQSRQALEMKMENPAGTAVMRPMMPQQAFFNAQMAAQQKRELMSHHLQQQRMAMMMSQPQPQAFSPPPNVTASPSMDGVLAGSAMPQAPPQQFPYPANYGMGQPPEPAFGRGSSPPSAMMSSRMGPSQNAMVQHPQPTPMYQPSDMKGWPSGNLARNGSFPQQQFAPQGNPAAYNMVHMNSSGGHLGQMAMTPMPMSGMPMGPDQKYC
Dynein cargo inh: dynein cargo transport inhibition; z-score, hits read low; actives 0.47% (n = 220,000); 3617.4 mouse cells, GR-EGFP nuclear translocation imaging; test concentration mostly 20 µM; stimulated with dexamethasone, 1 µM; stronger effect = lower value;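 active = plate z-score of nuclear minus cytoplasmic receptor signal below a set negative limit, without overly bright fluorescence or cell loss, cut at about -3.5 in these data, passing the limit was not always enough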;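 also: z-score of nuclear minus cytoplasmic ring GR-EGFP intensity difference per well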
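medium = tetracycline-free induction medium containing charcoal-stripped FBS | probe or stimulus = dexamethasone, 1.0 µM final | timing = 48 h induction, then 1 h compound, then 30 min agonist, 37 °C | detection = automated 10x imaging of fixed Hoechst-stained cells | read-out basis = nuclear versus cytoplasmic GR-EGFP signal, averaged per well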
CHOP inh: inhibitors of CHOP induction in ER stress response. CHO-K1 CHOP-promoter luciferase, tunicamycin-induced, 15-18 h. inhibition, % at 10 µM. actives 3.8% (n = 220,000). AID 2732;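 active = compounds that reduced the stress-induced luciferase reporter signal by more than about 70% of percent inhibition, limit read from the data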
Each line names hits and unclear results; the compound was inactive in the other large screens.

Cc1ccc(S(=O)(=O)NCCC(=O)Nc2ccc(Cl)c(Cl)c2)cc1C	none
CC1(C)CNc2cc([N+](=O)[O-])ccc2S1	CHOP inh 85.0
C=CCn1c(SCC(=O)Nc2ccc3c(c2)OCCO3)nc2cc(C(=O)O)ccc2c1=O	none (no result: p-CIP stab down, Dynein cargo inh, CHOP inh)
Cc1ccc(S(=O)(=O)N2CCN(CC(=O)Nc3ccccc3Cl)CC2)cc1	none (no result: p-CIP stab down, Dynein cargo inh, CHOP inh)
Cc1nn(-c2ccccc2)c2sc(C(=O)NC3CCCCC3)cc12	none
COc1ccc(NC(=O)COC(=O)C2CCN(S(=O)(=O)c3cccs3)CC2)cc1	CHOP inh 78
C=CCc1cccc(/C=N/NC(=O)C(C)Nc2cccc(C)c2)c1O (stereo unspecified)	CHOP inh 91.1
Cc1ccc2c(c1)N=C(c1ccc(Cl)cc1)CO2	CHOP inh 71
Nc1cc(Cl)ccc1C(=O)OCC(=O)N1CCCCCC1	none (no result: p-CIP stab down, Dynein cargo inh, CHOP inh)
COc1cc(/C=C(\C#N)C(=O)Nc2cc(C(F)(F)F)ccc2Cl)ccc1OCC(=O)Nc1cccc(C(F)(F)F)c1	CHOP inh 73.9
O=C(NCC1CCCN1S(=O)(=O)c1ccccc1)c1cccc(Cl)c1 (stereo unspecified)	none (no result: p-CIP stab down, Dynein cargo inh, CHOP inh)
CCOc1ccc(NC(=O)CN(C)S(=O)(=O)c2ccc(-c3ccc(=O)[nH]n3)s2)cc1	none (no result: Dynein cargo inh, CHOP inh)
COc1cc(OC)cc(C(=O)N[C@H](C(=O)Nc2nc(-c3cc(OC)ccc3OC)cs2)C(C)C)c1	none
O=C(Nc1ccc2c(c1)C(=O)c1ccccc1-2)c1ccccc1	none (no result: XBP1 UPR activ, CHOP UPR activ, p-CIP stab down, Dynein cargo inh, CHOP inh)
COc1ccc(-c2nc(CS(=O)(=O)CC(=O)Nc3ccc(Cl)cc3)c(C)o2)cc1	CHOP inh 97
COCCCn1c(=NC(C)=O)c(C#N)cc2c(=O)n3cccc(C)c3nc21	none
COc1ccccc1C(=O)Nc1nc(-c2ccc(S(=O)(=O)N3CCOCC3)cc2)cs1	CHOP inh 92
Cc1ccc(NS(=O)(=O)c2ccc(NC(=O)CSc3ccc(Cl)cc3)cc2)c(C)c1	CHOP inh 70
O=C(CN1C(=O)S/C(=C\C=C\c2ccccc2)C1=O)Nc1ccc(O)cc1	CHOP inh 91
O=C(COC(=O)CCN1C(=O)/C(=C\C=C\c2ccccc2)SC1=S)Nc1ccc(Br)cc1	CHOP inh 72
Fc1ccc(-c2cc(C(F)(F)F)nc(NCC3CCCO3)n2)cc1 (stereo unspecified)	CHOP inh 84
Oc1ccc2ccccc2c1CNc1cnc2ccccc2c1	CHOP inh 87.0
CN(C)/C=C(/C#N)C(=O)c1cccc(Oc2ccc(C(C)(C)C)cc2)c1	CHOP inh 93
CCN(c1ccccc1)S(=O)(=O)c1cc(C(=O)Nc2ccc(F)c(F)c2)ccc1F	CHOP inh 70.8
CCOC(=O)c1c(C)oc2c1cc(O)c1ccccc12	CHOP inh 77.3
Cc1cc(OCC(F)(F)C(F)(F)C(F)(F)C(F)(F)C(F)(F)C(F)F)nc(N)n1	CHOP inh 91
OC[C@H]1O[C@@H](n2cnc3c(NCCc4ccccc4)ncnc32)C(O)[C@H]1O (stereo partly specified)	none (no result: XBP1 UPR activ, CHOP UPR activ, B2AR ag, p-CIP stab down, Dynein cargo inh)
Cc1ccc(-c2cc3c(N=O)c4ccccc4c-3n[nH]2)cc1	none
CCOc1ccc(C(=O)N2CCN(c3ccccn3)CC2)cc1	none (no result: Dynein cargo inh, CHOP inh)
COC(=O)c1c(N)c(C#N)c2n1CCCCC2	none
O=S(=O)(Nc1cc2nc3ccccc3nc2n1Cc1ccccc1)c1ccc(Cl)cc1	CHOP inh 92.5 (no result: XBP1 UPR activ, CHOP UPR activ)
Cc1c(Nc2cc(Cl)c3nonc3c2[N+](=O)[O-])c(=O)n(-c2ccccc2)n1C	B2AR ag 89, Dynein cargo inh -6, CHOP inh 108
O=C(O)CCC(=O)N1N=C(c2c(-c3ccccc3)c3cc(Cl)ccc3[nH]c2=O)CC1c1cccs1 (stereo unspecified)	none
O=S(=O)(c1ccc(Cl)cc1)N1CCC2(CC1)CO2	none
CCOC(=O)C1CCN(C(=O)COC(=O)c2nn(C)c(=O)c3ccccc23)CC1	none (no result: p-CIP stab down, Dynein cargo inh, CHOP inh)
CN1C(c2ccccc2)CCOS1(=O)=O (stereo unspecified)	none (no result: Dynein cargo inh, CHOP inh)
CCc1cc2cc(C)c(C)cc2nc1SCC(=O)Nc1cc(C)on1	CHOP inh 89
COc1ccc(-c2n[nH]c(C)c2-c2ccc(Cl)cc2)c(O)c1	CHOP inh 93
CC1CC(C)CN(S(=O)(=O)c2ccc3c(c2)oc(=O)n3CC(=O)N(C)Cc2ccccc2)C1 (stereo unspecified)	none (no result: Dynein cargo inh, CHOP inh)
N/C(=N\OCc1ccc([N+](=O)[O-])cc1)c1ccccn1	CHOP inh 83
CC(=O)NCCNC(=O)c1ccc(Cn2c(=O)[nH]c3ccsc3c2=O)cc1	none (no result: Dynein cargo inh, CHOP inh)
COc1ccc(O)c(-c2c(-c3ccc(Cl)cc3)n[nH]c2C)c1	none
O=C(CSc1nnc(-c2ccccc2)n1C1CCCCC1)Nc1ccc(S(=O)(=O)Nc2ccccn2)cc1	none
Cc1[nH]c2ccccc2c1C(=O)/C=C\c1ccccc1Cl	CHOP inh 74
Cc1cccc(/C=C\c2nc3ccccc3c(=O)[nH]2)c1	CHOP inh 101
Cc1cccc(N2CCN(C(=O)C3CCCCC3)CC2)c1C	CHOP inh 96
Cc1ccc2nc(SCc3nc4c(cnn4-c4ccccc4)c(=O)[nH]3)[nH]c2c1	CHOP inh 73
Cc1occc1C(=O)Nc1nnc(-c2cccs2)s1	CHOP inh 81
COc1cccc(CN2CCNC(=O)C2CC(=O)NCCCN2CCCC2=O)c1 (stereo unspecified)	none (no result: Dynein cargo inh, CHOP inh)
CC(C)c1ccccc1NC(=O)COC(=O)CCN1C(=O)/C(=C\C=C\c2ccccc2)SC1=S	CHOP inh 75
Cc1ccc(-c2ccc(=O)[nH]n2)cc1	none
Fc1ccc(C(OCCCc2cnc[nH]2)c2ccc(F)cc2)cc1	none (no result: XBP1 UPR activ, CHOP UPR activ, B2AR ag, p-CIP stab down, Dynein cargo inh)
COC(=O)c1sccc1N/N=C/c1ccc(OC)c(OC)c1OC	none
Cc1cc(/C=C2\SC(=O)N(CC(=O)Nc3ccccc3F)C2=O)c(C)n1C	CHOP inh 84.9
O=[N+]([O-])c1cc(-c2ncccn2)cs1	none
O=C(CCc1ccccc1)N/N=C/c1cc(Br)ccc1O	CHOP inh 76
CCCCN(CCCC)S(=O)(=O)c1ccc(NS(=O)(=O)c2ccc(NC(C)=O)cc2)cc1	CHOP inh 93.0
Cc1cc(NC(=O)CC(C)(C)C)nc2c1c(=O)oc1ccccc12	CHOP inh 74.1
Cc1cc(Nc2ccccc2)nc(N2CCN(C(=O)c3ccc4c(c3)OCO4)CC2)n1	none (no result: p-CIP stab down, Dynein cargo inh, CHOP inh)
CC(=O)c1nn(-c2cccc(Br)c2)cc1C(=O)c1ccc(C)cc1	none
CCC1CCc2c(sc(NC(=O)c3cccnc3)c2C(N)=O)C1 (stereo unspecified)	none
